Laboratory results from ChEMBL document CHEMBL3351454, “Design, synthesis, antimicrobial evaluation and molecular docking studies of some new thiophene, pyrazole and pyridone derivatives bearing sulfisoxazole moiety” (2014).
Values after ≈ are worked out from the molar mass of the structure shown.

What was measured:
Assay type in all cases: functional
Escherichia coli [1] = assay: Antimicrobial activity against Escherichia coli RCMB 010052 assessed as absence of turbidity after 24 hrs
Outline: (§1)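 Broth microdilution in Müller–Hinton broth. DMF stocks at 1000 µg/mL were diluted in broth to give twofold serial dilutions over 500–0.007 µg/mL. Bacterial inoculum was about 10^6 CFU/mL in 96-well plates, sealed and incubated at 37 °C for 24 h in a humid chamber. MIC was taken as the lowest concentration with no visible turbidity. DMF and uninoculated-medium controls were included. Only compounds giving zones >10 mm were tested.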

Geotrichum candidum [2] = assay: Antifungal activity against Geotrichum candidum RCMB 05097 assessed as absence of turbidity after 48 hrs; conditions: RCMB 05097, 48 h
Outline: as §1, with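 “Sabouraud liquid medium.” for “Müller–Hinton broth.”, “Fungal” for “Bacterial”, “10^4” for “10^6”, “25” for “37”, “48” for “24”, “included.” for “included. Only compounds giving zones >10 mm were tested.”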

Proteus vulgaris [3] = assay: Antimicrobial activity against Proteus vulgaris RCMB 010085 assessed as absence of turbidity after 24 hrs; outline: as §1
Bacillus subtilis [4] = assay: Antimicrobial activity against Bacillis subtilis RCMB 010067 assessed as absence of turbidity after 24 hrs; conditions: RCMB 010067, 24 h; outline: as §1
Klebsiella pneumoniae [5] = assay: Antimicrobial activity against Klebsiella pneumoniae RCMB 010093 assessed as absence of turbidity after 24 hrs; outline: as §1
[6] = tested on: Staphylococcus epidermidis; assay: Antimicrobial activity against Staphylococcus epidermidis RCMB 010024 assessed as inhibition zone at 5 mg/ml after 24 hrs; conditions: RCMB 010024, 24 h, read-out: IZ
Outline: (§2)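 Agar diffusion on nutrient agar seeded with 10^6 CFU/mL bacteria. Filter-paper disks were loaded with 100 µL of a 5 mg/mL compound solution in DMF, with a DMF-only control. Incubation was 37 °C for 24 h. Inhibition zone in mm (mean ± SD, triplicate plates) was measured beyond the 6 mm diameter.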

Bacillus subtilis [7] = assay: Antimicrobial activity against Bacillis subtilis RCMB 010067 assessed as inhibition zone at 5 mg/ml after 24 hrs; conditions: RCMB 010067, 24 h, read-out: IZ; outline: as §2
Aspergillus fumigatus [8] = assay: Antifungal activity against Aspergillus fumigatus RCMB 02568 assessed as inhibition zone at 5 mg/ml after 48 hrs; conditions: RCMB 02568, 48 h, read-out: IZ
Outline: (§3)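 Disk diffusion on nutrient agar seeded with 10^4 CFU/mL fungus. Sterile filter-paper disks carried 100 µL of a 5 mg/mL DMF solution, and DMF alone served as control. Plates were incubated at 25 °C for 48 h. Mean inhibition zone in mm ± SD was read beyond the 6 mm diameter, in triplicate.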

[9] = tested on: Staphylococcus epidermidis; assay: Antimicrobial activity against Staphylococcus epidermidis RCMB 010024 assessed as absence of turbidity after 24 hrs; conditions: RCMB 010024, 24 h; outline: as §1
Klebsiella pneumoniae [10] = assay: Antimicrobial activity against Klebsiella pneumoniae RCMB 010093 assessed as inhibition zone at 5 mg/ml after 24 hrs; conditions: for zone of inhibition at 5000 µg/mL: RCMB 010093, 24 h, read-out: IZ; outline: as §2
[11] = tested on: Syncephalastrum racemosum; assay: Antifungal activity against Syncephalastrum racemosum RCMB 05922 assessed as inhibition zone at 5 mg/ml after 48 hrs; conditions: RCMB 05922, 48 h, read-out: IZ
Geotrichum candidum [12] = assay: Antifungal activity against Geotrichum candidum RCMB 05097 assessed as inhibition zone at 5 mg/ml after 48 hrs; conditions: RCMB 05097, 48 h, read-out: IZ; outline: as §3
Escherichia coli [13] = assay: Antimicrobial activity against Escherichia coli RCMB 010052 assessed as inhibition zone at 5 mg/ml after 24 hrs; conditions: RCMB 010052, 24 h, read-out: IZ; outline: as §2
[14] = tested on: Syncephalastrum racemosum; assay: Antifungal activity against Syncephalastrum racemosum RCMB 05922 assessed as absence of turbidity after 48 hrs; conditions: RCMB 05922, 48 h
Proteus vulgaris [15] = assay: Antimicrobial activity against Proteus vulgaris RCMB 010085 assessed as inhibition zone at 5 mg/ml after 24 hrs; conditions: for zone of inhibition at 5000 µg/mL: RCMB 010085, 24 h, read-out: IZ; outline: as §2
Streptococcus pneumoniae [16] = assay: Antimicrobial activity against Streptococcus pneumoniae RCMB 010010 assessed as inhibition zone at 5 mg/ml after 24 hrs; conditions: RCMB 010010, 24 h, read-out: IZ; outline: as §2
Aspergillus fumigatus [17] = assay: Antifungal activity against Aspergillus fumigatus RCMB 02568 assessed as absence of turbidity after 48 hrs; conditions: RCMB 02568, 48 h
Outline: as §1, with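 “Sabouraud liquid medium.” for “Müller–Hinton broth.”, “Fungal” for “Bacterial”, “10^4” for “10^6”, “25” for “37”, “48” for “24”, “included.” for “included. Only compounds giving zones >10 mm were tested.”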

Streptococcus pneumoniae [18] = assay: Antimicrobial activity against Streptococcus pneumoniae RCMB 010010 assessed as absence of turbidity after 24 hrs; conditions: RCMB 010010, 24 h; outline: as §1

Compound	MIC (Escherichia coli [1]; RCMB 010052, 24 h)	MIC (Geotrichum candidum [2])	MIC (Bacillus subtilis [4])	MIC (Klebsiella pneumoniae [5]; RCMB 010093, 24 h)	zone of inhibition at 5000 µg/mL [6]	zone of inhibition at 5000 µg/mL (Bacillus subtilis [7])	zone of inhibition at 5000 µg/mL (Aspergillus fumigatus [8])	MIC [9]	zone of inhibition at 5000 µg/mL (Klebsiella pneumoniae [10])	zone of inhibition at 5000 µg/mL [11]	zone of inhibition at 5000 µg/mL (Geotrichum candidum [12])	zone of inhibition at 5000 µg/mL (Escherichia coli [13])	MIC [14]	zone of inhibition at 5000 µg/mL (Streptococcus pneumoniae [16])	MIC (Aspergillus fumigatus [17])	MIC (Streptococcus pneumoniae [18])	other results
CCOc1ccc(-n2nc(C(=O)Nc3ccc(S(=O)(=O)Nc4onc(C)c4C)cc3)c(N)c2C#N)cc1	31.2 µg/mL (≈ 59.9 µM)	0.49 µg/mL (≈ 0.939 µM)	1.95 µg/mL (≈ 3.74 µM)	0.06 µg/mL (≈ 0.115 µM)	18.9 mm	19.6 mm	23 mm	3.9 µg/mL (≈ 7.48 µM)	25.1 mm	24.6 mm	21.9 mm	16.4 mm	0.06 µg/mL (≈ 0.115 µM)	20 mm	0.24 µg/mL (≈ 0.46 µM)	1.95 µg/mL (≈ 3.74 µM)	MIC (Proteus vulgaris [3]; RCMB 010085, 24 h): 7.81 µg/mL (≈ 15 µM); zone of inhibition at 5000 µg/mL (Proteus vulgaris [15]): 18.2 mm
CCOc1ccc(N/N=C(\C#N)C(=O)Nc2ccc(S(=O)(=O)Nc3onc(C)c3C)cc2)cc1	31.2 µg/mL (≈ 64.8 µM)	0.98 µg/mL (≈ 2.03 µM)	1.95 µg/mL (≈ 4.04 µM)	31.2 µg/mL (≈ 64.8 µM)	17.6 mm	20 mm	19.3 mm	7.81 µg/mL (≈ 16.2 µM)	16.3 mm	18.6 mm	21.4 mm	15.9 mm	3.9 µg/mL (≈ 8.08 µM)	19.6 mm	3.9 µg/mL (≈ 8.08 µM)	1.95 µg/mL (≈ 4.04 µM)	–
COc1ccc(-c2c(C#N)c(N)n(-c3ccc(S(=O)(=O)Nc4onc(C)c4C)cc3)c(=O)c2C#N)cc1	31.2 µg/mL (≈ 60.5 µM)	0.98 µg/mL (≈ 1.9 µM)	0.49 µg/mL (≈ 0.949 µM)	0.49 µg/mL (≈ 0.949 µM)	18.1 mm	22.2 mm	20.6 mm	7.81 µg/mL (≈ 15.1 µM)	22.3 mm	19.7 mm	20.9 mm	16.2 mm	1.95 µg/mL (≈ 3.78 µM)	20.3 mm	0.98 µg/mL (≈ 1.9 µM)	0.98 µg/mL (≈ 1.9 µM)	MIC (Proteus vulgaris [3]; RCMB 010085, 24 h): 15.6 µg/mL (≈ 30.3 µM); zone of inhibition at 5000 µg/mL (Proteus vulgaris [15]): 17.2 mm
Cc1noc(NS(=O)(=O)c2ccc(NC(=O)/C(C#N)=C/c3ccc(Cl)cc3)cc2)c1C	0.49 µg/mL (≈ 1.07 µM)	0.12 µg/mL (≈ 0.263 µM)	0.03 µg/mL (≈ 0.0657 µM)	0.06 µg/mL (≈ 0.131 µM)	22.3 mm	25.6 mm	20.3 mm	0.49 µg/mL (≈ 1.07 µM)	23.9 mm	21.6 mm	24.6 mm	22.1 mm	0.98 µg/mL (≈ 2.14 µM)	20.3 mm	0.98 µg/mL (≈ 2.14 µM)	0.98 µg/mL (≈ 2.14 µM)	MIC (Proteus vulgaris [3]; RCMB 010085, 24 h): 3.9 µg/mL (≈ 8.54 µM); zone of inhibition at 5000 µg/mL (Proteus vulgaris [15]): 19.2 mm
Cc1noc(NS(=O)(=O)c2ccc(NC(=O)/C(C#N)=C/c3ccco3)cc2)c1C	0.12 µg/mL (≈ 0.291 µM)	62.5 µg/mL (≈ 152 µM)	15.6 µg/mL (≈ 37.9 µM)	0.12 µg/mL (≈ 0.291 µM)	16.2 mm	17.4 mm	13.9 mm	31.2 µg/mL (≈ 75.8 µM)	15 mm	12.1 mm	14.6 mm	14.9 mm	500 µg/mL (≈ 1210 µM)	16.9 mm	125 µg/mL (≈ 303 µM)	15.6 µg/mL (≈ 37.9 µM)	–
Cc1noc(NS(=O)(=O)c2ccc(N)cc2)c1C [SULFISOXAZOLE]	62.5 µg/mL (≈ 234 µM)	15.6 µg/mL (≈ 58.5 µM)	0.98 µg/mL (≈ 3.67 µM)	7.81 µg/mL (≈ 29.2 µM)	17.5 mm	20.8 mm	15.1 mm	7.81 µg/mL (≈ 29.2 µM)	18.2 mm	13.2 mm	16.8 mm	15.2 mm	125 µg/mL (≈ 468 µM)	19.6 mm	62.5 µg/mL (≈ 234 µM)	1.95 µg/mL (≈ 7.29 µM)	–
GENTAMICIN	–	–	–	–	–	–	–	–	–	–	–	–	–	–	–	–	MIC (Escherichia coli [1]): 1.95 µg/mL; MIC (Proteus vulgaris [3]): 0.24 µg/mL; MIC (Klebsiella pneumoniae [5]): 0.03 µg/mL; inhibition zone (IZ) (Klebsiella pneumoniae [10]): 26.3 mm; inhibition zone (IZ) (Proteus vulgaris [15]): 23.4 mm
C[C@@H]1[C@H](O)[C@@H](C)/C=C/C=C/C=C/C=C/C=C/C=C/C=C/[C@H](O[C@@H]2O[C@H](C)[C@@H](O)[C@H](N)[C@@H]2O)C[C@@H]2O[C@](O)(C[C@@H](O)C[C@@H](O)[C@H](O)CC[C@@H](O)C[C@@H](O)CC(=O)O[C@H]1C)C[C@H](O)[C@H]2C(=O)O [AMPHOTERICIN B]	–	0.007 µg/mL (≈ 0.00758 µM)	–	–	–	–	23.7 mm	–	–	19.7 mm	28.7 mm	–	7.81 µg/mL (≈ 8.45 µM)	–	0.12 µg/mL (≈ 0.13 µM)	–	–
CC1(C)S[C@@H]2[C@H](NC(=O)[C@H](N)c3ccccc3)C(=O)N2[C@H]1C(=O)O [AMPICILLIN]	–	–	0.24 µg/mL (≈ 0.687 µM)	–	25.4 mm	32.4 mm	–	0.06 µg/mL (≈ 0.172 µM)	–	–	–	–	–	23.8 mm	–	0.12 µg/mL (≈ 0.343 µM)	–
Cc1noc(NS(=O)(=O)c2ccc(NC(=O)/C(C#N)=N/Nc3ccccc3)cc2)c1C	125 µg/mL (≈ 285 µM)	7.81 µg/mL (≈ 17.8 µM)	7.81 µg/mL (≈ 17.8 µM)	3.9 µg/mL (≈ 8.89 µM)	19.8 mm	18.4 mm	16.5 mm	1.95 µg/mL (≈ 4.45 µM)	19.1 mm	17.3 mm	17.8 mm	13.5 mm	15.6 µg/mL (≈ 35.6 µM)	15.5 mm	15.6 µg/mL (≈ 35.6 µM)	62.5 µg/mL (≈ 143 µM)	–
Cc1noc(NS(=O)(=O)c2ccc(NC(=O)/C(C#N)=C/N(C)C)cc2)c1C	31.2 µg/mL (≈ 80.2 µM)	0.98 µg/mL (≈ 2.52 µM)	0.98 µg/mL (≈ 2.52 µM)	15.6 µg/mL (≈ 40.1 µM)	18.2 mm	21.4 mm	18.3 mm	7.81 µg/mL (≈ 20.1 µM)	17.1 mm	21.1 mm	21.3 mm	16.3 mm	0.98 µg/mL (≈ 2.52 µM)	20 mm	7.81 µg/mL (≈ 20.1 µM)	1.95 µg/mL (≈ 5.01 µM)	–
Cc1noc(NS(=O)(=O)c2ccc(NC(=O)c3c(Nc4ccccc4)sc(C#N)c3N)cc2)c1C	500 µg/mL (≈ 983 µM)	15.6 µg/mL (≈ 30.7 µM)	15.6 µg/mL (≈ 30.7 µM)	125 µg/mL (≈ 246 µM)	14.2 mm	17.4 mm	16.3 mm	125 µg/mL (≈ 246 µM)	13.6 mm	15.2 mm	17.3 mm	11.2 mm	62.5 µg/mL (≈ 123 µM)	15.2 mm	31.2 µg/mL (≈ 61.4 µM)	62.5 µg/mL (≈ 123 µM)	–
COc1ccc(N/N=C(\C#N)C(=O)Nc2ccc(S(=O)(=O)Nc3onc(C)c3C)cc2)cc1	31.2 µg/mL (≈ 66.7 µM)	1.95 µg/mL (≈ 4.16 µM)	0.98 µg/mL (≈ 2.09 µM)	1.95 µg/mL (≈ 4.16 µM)	20.2 mm	21.2 mm	16.3 mm	1.95 µg/mL (≈ 4.16 µM)	20.2 mm	18.6 mm	19.8 mm	15.9 mm	3.9 µg/mL (≈ 8.32 µM)	17.3 mm	31.2 µg/mL (≈ 66.7 µM)	15.6 µg/mL (≈ 33.4 µM)	–
